This note sets out measurements from publication PMC3309561 (Biochimica et biophysica acta, 2010).

This data set has as its system 15 base pair duplex DNA. Kind of data set: Near-UV circular dichroism / UV absorbance titration of duplex DNA with peptide. Conditions: UV absorbance spectra during titration of duplex DNA, room temperature. The class given is binding. The method, boiled down: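 15 bp duplex DNA at 1.66 µM (typically 1–2 µM) was titrated at room temperature with small additions of a 5 mg/ml peptide stock. UV absorbance was acquired at the same time as the near-UV CD, in a 10 mm cell from 340 to 220 nm, across increasing peptide/DNA molar ratios. Uncorrected spectra show light scattering; zeroed spectra (340 nm) track 260 nm absorbance.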

Regarding “GIGKFLHSAKKFGKAFVGEIMNS-NH2 [Magainin 2 amide]”, the “Turbidity (light scattering) above 310 nm of DNA with peptide” value is given as “absence of turbidity”.
